From PubChem BioAssay AID504360 (Broad Institute, 2011)
Activity calls are given as the source filed them.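 Rule for the calls: active = fitted curve rises past 10% of the positive control signal at or below the top valid tested dose; inconclusive = flat fit between 30 and 70%, or an unreliable fit; inactive = the rest, including signal that falls instead.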

Tested on: not listed separately
Test: apoptosis induction in tBid-primed mouse fibroblasts – cell-based, MEF A1-2A-tBid, luminescence, dry powder, set 3, orthogonal assay for A1 inhibitor project, dose response (AID 504360)
Details: MEF A1-2A-tBid cells, caspase-3/7 luminescence, 3 h; at 35 µM (top of the series)
How it was run: (§1)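 Compound dosing: 100 nL pinned compound / Assay system: mouse embryonic fibroblasts co-expressing A1 and tBid (A1-2A-tBid), primed / Buffer or medium: RPMI-1640, 10% FBS / Timing: 3 h compound at 37 °C, 1 h reagent at room temperature / Measured by: luminescence from Caspase-Glo 3/7 DEVD-luciferin substrate, 1:1 in 50 mM HEPES / Read-out: Caspase-3/7 activity derived from luminescence signal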

Question: For Cc1ccc(Sc2c(Sc3ccc(C)cc3)c3ccccc3n(C)c2=O)cc1, which caspase activation is on record?
Answer: 0.911% (inactive)

Question: With Cc1ccc(Sc2c(Sc3ccc(C)cc3)c3ccccc3n(Cc3ccccc3)c2=O)cc1 as the compound, how does the caspase activation read?
Answer: 1.55% (inactive)

Question: With CCn1c(=O)c([N+](=O)[O-])c(Sc2ccc(C)cc2)c2ccccc21 as the compound, how does the caspase activation read?
Answer: 1.72% (inactive)

Question: For O=C(COc1ccc(Cl)cc1Cl)NNc1nc(N2CCOCC2)nc(N2CCOCC2)n1, which caspase activation is on record?
Answer: -1.25% (inactive)

Question: Which caspase activation does the source give for Cc1ccc(Sc2c([N+](=O)[O-])c(=O)n(C)c3ccccc23)cc1 here?
Answer: 10.3% (inactive)

Question: With COc1c([N+](=O)[O-])c(=O)n(C)c2ccccc12 as the compound, how does the caspase activation read?
Answer: 1.76% (inactive)

Question: Which caspase activation does the source give for C/C(=N\Nc1nc(N2CCCCC2)nc(N2CCCCC2)n1)c1ccc(F)cc1 here?
Answer: -0.355% (inactive)

Question: Which caspase activation does the source give for COc1ccc(CCNc2nc(N3CCOCC3)nc(N3CCOCC3)n2)cc1OC here?
Answer: 1.3% (inactive)

Question: For Cn1c(=O)c(Sc2ccccn2)c(Sc2ccccn2)c2ccccc21, which caspase activation is on record?
Answer: 3.1% (inactive)

Question: With COc1nc2ccccc2c(Cl)c1[N+](=O)[O-] as the compound, how does the caspase activation read?
Answer: 1.9% (inactive)

Question: For COc1ccc(N2CCN(c3nc(NCCc4ccc(OC)c(OC)c4)nc(N4CCOCC4)n3)CC2)cc1, which caspase activation is on record?
Answer: -0.079% (inactive)

Question: Which caspase activation does the source give for O=c1[nH]c2ccccc2c(O)c1[N+](=O)[O-] here?
Answer: 2.36% (inactive)

Question: Which caspase activation does the source give for COc1ccc(CCNc2nc(N3CCCC3)nc(N3CCCC3)n2)cc1OC here?
Answer: 3.4% (inactive)

Question: For COCCn1c(=O)c(Sc2ccc(C)cc2)c(Sc2ccc(C)cc2)c2ccccc21, which caspase activation is on record?
Answer: 1.26% (inactive)

Question: For Cc1ccc(Sc2c([N+](=O)[O-])c(=O)n(Cc3ccccc3)c3ccccc23)cc1, which caspase activation is on record?
Answer: 3.46% (inactive)

Question: With CCn1c(=O)c(Sc2ccc(C)cc2)c(Sc2ccc(C)cc2)c2ccccc21 as the compound, how does the caspase activation read?
Answer: 5.31% (inactive)

Question: Which caspase activation does the source give for COc1nc2ccccc2c(Sc2ccc(C)cc2)c1[N+](=O)[O-] here?
Answer: 1.61% (inactive)

Tested on: MEF A1-2A-tBid cells, caspase-3/7 luminescence, 3 h
Test: as above
Details: not given
How it was run: as §1

Question: For O=c1c([N+](=O)[O-])c(Cl)c2ccccc2n1Cc1ccccc1, which AC10 is on record?
Answer: 12400 nM

Question: Which AC10 does the source give for Cc1ccc(S(=O)(=O)c2c([N+](=O)[O-])c(=O)n(C)c3ccccc23)cc1 here?
Answer: 3190 nM

Question: With Cn1c(=O)c([N+](=O)[O-])c(Sc2ccccn2)c2ccccc21 as the compound, how does the AC10 read?
Answer: 2950 nM

Question: For O=c1[nH]c2ccccc2c(Cl)c1[N+](=O)[O-], which AC10 is on record?
Answer: 2540 nM

Question: For CC1(C)CCC(c2ccc(Cl)cc2)=C(CN2CCN(c3ccc(C(=O)NS(=O)(=O)c4ccc(N[C@H](CCN5CCOCC5)CSc5ccccc5)c(S(=O)(=O)C(F)(F)F)c4)cc3)CC2)C1, which AC10 is on record?
Answer: 579 nM

Question: Which AC10 does the source give for CCn1c(=O)c([N+](=O)[O-])c(Cl)c2ccccc21 here?
Answer: 1950 nM

Question: With Cn1c(=O)c([N+](=O)[O-])c(S(C)(=O)=O)c2ccccc21 as the compound, how does the AC10 read?
Answer: 3280 nM

Question: With COCCn1c(=O)c([N+](=O)[O-])c(Cl)c2ccccc21 as the compound, how does the AC10 read?
Answer: 1470 nM

Question: Which AC10 does the source give for COCCn1c(=O)c([N+](=O)[O-])c(Sc2ccc(C)cc2)c2ccccc21 here?
Answer: 16700 nM

Question: Which AC10 does the source give for Cn1c(=O)c([N+](=O)[O-])c(Cl)c2ccccc21 here?
Answer: 1880 nM
